Results as given in ChEMBL document CHEMBL3745654, “N-Alkylated arylsulfonamides of (aryloxy)ethyl piperidines: 5-HT(7) receptor selectivity versus multireceptor profile” (Bioorg Med Chem, 2016).

Legend:
[1] = target: 5-hydroxytryptamine receptor 2A (Homo sapiens, UniProt P28223); assay: Displacement of [3H]-ketanserin from human 5-HT2A receptor expressed in HEK293 cells incubated for 1 hr; type: cell-based
Method in brief: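 Membranes from HEK293 cells stably expressing human 5-HT2A receptor, with [3H]-ketanserin (66.9 Ci/mmol). Incubation 1 h at 37 °C, then rapid filtration and counting. Triplicates at 7–8 concentrations (10^-11 to 10^-4 M). Ki by Cheng–Prusoff; means of at least three experiments.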

[2] = target: T1, 5-hydroxytryptamine receptor 1A (Homo sapiens, UniProt P08908); assay: Displacement of [3H]-8-OH-DPAT from human 5-HT1A receptor expressed in HEK293 cells incubated for 1 hr; type: cell-based
T1 sequence (P08908 whole entry): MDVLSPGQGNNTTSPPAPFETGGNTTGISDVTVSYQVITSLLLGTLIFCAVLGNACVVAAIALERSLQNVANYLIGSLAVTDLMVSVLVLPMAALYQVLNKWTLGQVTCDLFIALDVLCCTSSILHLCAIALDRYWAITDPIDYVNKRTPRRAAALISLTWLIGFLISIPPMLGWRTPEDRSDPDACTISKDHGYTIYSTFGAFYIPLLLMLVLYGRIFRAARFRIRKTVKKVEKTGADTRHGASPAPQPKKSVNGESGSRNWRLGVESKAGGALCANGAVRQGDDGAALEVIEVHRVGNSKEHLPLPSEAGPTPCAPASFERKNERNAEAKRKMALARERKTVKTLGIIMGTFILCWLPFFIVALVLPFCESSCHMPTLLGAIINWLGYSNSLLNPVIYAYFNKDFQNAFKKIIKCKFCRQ
Method in brief: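 Membranes from HEK293 cells stably expressing human 5-HT1A receptor, with [3H]-8-OH-DPAT (187 Ci/mmol). Buffer: 50 mM Tris-HCl, 0.1 mM EDTA, 4 mM MgCl2, pargyline, 0.1% ascorbate. Incubation 1 h at room temperature, then filtration. Non-specific binding defined with 5-HT. Triplicates at 7–8 concentrations. Ki by Cheng–Prusoff.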

[3] = Half life in mouse liver microsomes at 20 uM at pH 7.4 incubated for 15 mins by UPLC/MS analysis in presence of NADPH; type: ADME
Method in brief: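 Compound (20 µM) incubated with mouse liver microsomes (0.2 mg/ml) in 100 mM potassium phosphate, pH 7.4, 37 °C. Reaction started with NADPH-regenerating system; blank without NADPH run in parallel. Sampling at 5, 15, 30 and 60 min (some to 120 min), in duplicate. Levallorphan internal standard; UPLC/MS quantitation. t1/2 from ln % remaining vs time.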

[4] = Intrinsic clearance in mouse liver microsomes at 20 uM at pH 7.4 incubated for 15 mins by UPLC/MS analysis in presence of NADPH; type: ADME; details: read-out: CLH
[5] = target: 5-hydroxytryptamine receptor 7 (Homo sapiens, UniProt P34969); assay: Displacement of [3H]-5-CT from human 5-HT7B receptor expressed in HEK293 cells incubated for 1 hr; type: cell-based
Method in brief: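 Membranes from HEK293 cells stably expressing human 5-HT7b receptor, with [3H]-5-CT (39.2 Ci/mmol). Buffer: 50 mM Tris-HCl, 4 mM MgCl2, pargyline, 0.1% ascorbate. Incubation 1 h at 37 °C, then rapid filtration and counting of filter radioactivity. Non-specific binding defined with 5-HT. Triplicates at 7–8 concentrations (10^-11 to 10^-4 M). Ki by Cheng–Prusoff.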

[6] = target: T2, Adrenergic receptor alpha-1 (Rattus norvegicus, UniProt P15823+P23944+P43140); assay: Displacement of [3H]-Prazosin form rat cerebral cortex alpha-1 adrenergic receptor after 60 mins by scintillation counting method; type: tissue-based
T2 sequence (P15823 whole entry): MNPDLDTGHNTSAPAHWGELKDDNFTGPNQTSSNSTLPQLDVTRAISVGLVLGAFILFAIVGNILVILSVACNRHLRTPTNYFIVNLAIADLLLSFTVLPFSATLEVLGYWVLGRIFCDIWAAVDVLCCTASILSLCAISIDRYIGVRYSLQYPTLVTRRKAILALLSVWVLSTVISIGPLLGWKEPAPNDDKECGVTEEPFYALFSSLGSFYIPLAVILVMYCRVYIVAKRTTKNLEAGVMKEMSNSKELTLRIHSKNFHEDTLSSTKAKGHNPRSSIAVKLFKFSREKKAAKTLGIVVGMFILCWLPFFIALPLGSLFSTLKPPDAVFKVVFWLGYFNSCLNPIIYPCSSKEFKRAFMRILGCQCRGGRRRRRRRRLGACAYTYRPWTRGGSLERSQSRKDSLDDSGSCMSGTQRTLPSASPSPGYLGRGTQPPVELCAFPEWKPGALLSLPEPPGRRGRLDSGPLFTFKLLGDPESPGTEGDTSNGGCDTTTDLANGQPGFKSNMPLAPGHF
T2 sequence (P23944 whole entry): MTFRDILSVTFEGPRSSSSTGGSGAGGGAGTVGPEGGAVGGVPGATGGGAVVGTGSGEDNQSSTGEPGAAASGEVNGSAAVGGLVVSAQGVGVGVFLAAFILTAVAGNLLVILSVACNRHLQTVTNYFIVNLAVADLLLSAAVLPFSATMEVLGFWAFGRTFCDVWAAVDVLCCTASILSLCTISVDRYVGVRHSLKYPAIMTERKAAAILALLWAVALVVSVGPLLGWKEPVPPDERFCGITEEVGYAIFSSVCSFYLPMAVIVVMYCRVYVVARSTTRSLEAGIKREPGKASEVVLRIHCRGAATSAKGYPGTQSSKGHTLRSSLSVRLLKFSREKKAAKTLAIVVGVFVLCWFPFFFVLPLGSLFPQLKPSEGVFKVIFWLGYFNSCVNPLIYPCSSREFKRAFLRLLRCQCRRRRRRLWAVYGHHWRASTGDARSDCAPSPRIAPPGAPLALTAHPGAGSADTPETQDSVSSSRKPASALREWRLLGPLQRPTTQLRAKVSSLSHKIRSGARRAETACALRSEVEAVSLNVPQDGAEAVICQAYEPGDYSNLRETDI
T2 sequence (P43140 whole entry): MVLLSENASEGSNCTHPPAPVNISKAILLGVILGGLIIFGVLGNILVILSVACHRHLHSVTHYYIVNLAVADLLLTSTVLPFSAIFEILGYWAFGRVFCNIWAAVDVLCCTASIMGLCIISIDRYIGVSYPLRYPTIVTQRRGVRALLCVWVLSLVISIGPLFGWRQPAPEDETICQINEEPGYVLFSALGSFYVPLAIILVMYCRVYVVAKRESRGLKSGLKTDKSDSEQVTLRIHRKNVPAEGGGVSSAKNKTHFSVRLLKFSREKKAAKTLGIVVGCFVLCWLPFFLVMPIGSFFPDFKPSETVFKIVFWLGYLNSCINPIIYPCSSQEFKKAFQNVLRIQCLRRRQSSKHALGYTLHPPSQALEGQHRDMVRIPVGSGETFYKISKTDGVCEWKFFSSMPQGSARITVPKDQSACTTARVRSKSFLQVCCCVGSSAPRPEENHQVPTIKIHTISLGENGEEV
Method in brief: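 Rat cerebral cortex membranes incubated with [3H]-prazosin (22 Ci/mmol; 0.6 nM). Compound tested at seven or eight concentrations (1 nM upward). Ki calculated by Cheng–Prusoff.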

Sequence of 5-hydroxytryptamine receptor 7 (P34969 whole entry): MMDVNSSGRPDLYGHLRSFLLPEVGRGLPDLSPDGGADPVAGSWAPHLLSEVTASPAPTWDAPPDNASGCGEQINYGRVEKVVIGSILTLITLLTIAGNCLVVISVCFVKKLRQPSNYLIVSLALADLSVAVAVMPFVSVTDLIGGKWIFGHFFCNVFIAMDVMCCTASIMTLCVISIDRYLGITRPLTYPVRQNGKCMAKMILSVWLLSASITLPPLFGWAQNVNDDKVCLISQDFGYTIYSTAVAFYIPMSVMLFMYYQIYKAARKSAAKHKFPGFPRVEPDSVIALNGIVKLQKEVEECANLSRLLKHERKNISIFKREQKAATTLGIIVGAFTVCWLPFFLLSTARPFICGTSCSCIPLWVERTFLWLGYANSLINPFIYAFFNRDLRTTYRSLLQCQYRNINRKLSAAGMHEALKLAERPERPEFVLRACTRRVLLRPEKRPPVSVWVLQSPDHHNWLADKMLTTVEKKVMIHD
Sequence of 5-hydroxytryptamine receptor 2A (P28223 whole entry): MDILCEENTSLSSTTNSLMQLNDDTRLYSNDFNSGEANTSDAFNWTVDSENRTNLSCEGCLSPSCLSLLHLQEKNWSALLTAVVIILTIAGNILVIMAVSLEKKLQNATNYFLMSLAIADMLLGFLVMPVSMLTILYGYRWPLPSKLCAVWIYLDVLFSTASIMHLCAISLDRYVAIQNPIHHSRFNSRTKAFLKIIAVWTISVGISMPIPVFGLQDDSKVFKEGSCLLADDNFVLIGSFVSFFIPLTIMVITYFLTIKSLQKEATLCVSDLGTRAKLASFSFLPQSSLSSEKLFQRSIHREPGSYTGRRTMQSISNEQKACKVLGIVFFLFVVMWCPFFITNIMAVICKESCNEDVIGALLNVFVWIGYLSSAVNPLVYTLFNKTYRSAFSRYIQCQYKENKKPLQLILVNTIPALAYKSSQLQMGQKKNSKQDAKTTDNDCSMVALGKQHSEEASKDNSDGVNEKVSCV

SMILES	Ki [1]	Ki [2]	half-life at 20 µM [3]	microsomal CLint at 20 µM [4]	Ki [5]	Ki [6]
CN(C1CCN(CCOc2ccccc2C(C)(C)C)CC1)S(=O)(=O)c1cnn(C)c1	0.557 µM	9.63 µM	20 min	190 µL/min/mg	0.058 µM	> 0.3 µM
Cn1cc(S(=O)(=O)N(CC2CC2)C2CCN(CCOc3ccccc3-c3ccccc3)CC2)cn1	0.03 µM	0.159 µM	62 min	55.9 µL/min/mg	0.01 µM	> 0.3 µM
CN(C1CCN(CCOc2ccccc2-c2ccccc2)CC1)S(=O)(=O)c1cnn(C)c1	0.058 µM	0.08 µM	26.2 min	167 µL/min/mg	0.007 µM	> 0.3 µM
Cn1cc(S(=O)(=O)N(CC2CC2)C2CCN(CCOc3ccccc3C(C)(C)C)CC2)cn1	1.48 µM	17.8 µM	44.5 min	77.9 µL/min/mg	0.049 µM	> 0.3 µM
